From ChEMBL document CHEMBL2203099, “Identification of a crucial amino acid in the helix position 6.51 of human tachykinin neurokinin 1 and 3 receptors contributing to the insurmountable mode of antagonism by dual NK₁/NK₃ antagonists” (J Med Chem, 2012)
Residue numbers refer to the chain shown, from its start. Activity calls are given as the source filed them. The rule behind the calls is not given here. Where a SMILES comes first, the peptide text is derived from it. [ ]: non-standard residue; d: D form. NMeF = CN[C@@H](Cc1ccccc1)C(=O)O

Experiments:
[1] = tested on: Substance-P receptor (Homo sapiens), P25103 [F264Y]; experiment: Noncompetitive inhibition of human NK1 F264Y6.51 mutant receptor expressed in HEK293 cells assessed as decrease in SP1-induced [3H]IP accumulation after 20 mins; format: cell-based
Sequence of Substance-P receptor (Homo sapiens), P25103 [F264Y] (P25103 whole entry F264Y): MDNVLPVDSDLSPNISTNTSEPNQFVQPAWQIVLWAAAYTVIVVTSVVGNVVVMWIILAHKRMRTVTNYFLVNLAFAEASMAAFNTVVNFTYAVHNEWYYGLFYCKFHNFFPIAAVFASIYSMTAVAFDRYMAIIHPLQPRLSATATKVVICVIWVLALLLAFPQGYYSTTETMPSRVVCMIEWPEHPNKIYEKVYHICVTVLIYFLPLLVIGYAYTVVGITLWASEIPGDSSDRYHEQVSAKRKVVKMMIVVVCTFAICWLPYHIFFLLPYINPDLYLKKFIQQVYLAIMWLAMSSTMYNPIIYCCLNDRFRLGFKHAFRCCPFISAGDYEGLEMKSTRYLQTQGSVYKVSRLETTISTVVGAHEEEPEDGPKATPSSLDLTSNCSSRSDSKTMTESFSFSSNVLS

[2] = target: T1, Substance-P receptor (Homo sapiens, UniProt P25103); experiment: Noncompetitive inhibition of wild type human NK1 receptor expressed in HEK293 cells assessed as decrease in SP1-induced [3H]IP accumulation after 20 mins; format: cell-based
T1 sequence (P25103 whole entry): as the sequence (P25103 whole entry F264Y) above, with Y264F counted along it

[3] = tested on: HEK293; experiment: Selectivity ratio of Ki for human NK3 H316F mutant expressed in HEK293 cells to Ki for wild type human NK3 receptor expressed in HEK293 cells; format: cell-based
[4] = tested on: HEK293; experiment: Selectivity ratio of Ki for human NK3 Y247W mutant expressed in HEK293 cells to Ki for wild type human NK3 receptor expressed in HEK293 cells; format: cell-based
[5] = tested on: HEK293; experiment: Selectivity ratio of Ki for human NK3 Y247F mutant expressed in HEK293 cells to Ki for wild type human NK3 receptor expressed in HEK293 cells; format: cell-based
[6] = target: T2, Neuromedin-K receptor (Homo sapiens, UniProt P29371, H316W); experiment: Displacement of radioligand [3H]osanetant at human NK3 H316W mutant expressed in HEK293 cells; format: cell-based
T2 sequence (P29371 whole entry H316W): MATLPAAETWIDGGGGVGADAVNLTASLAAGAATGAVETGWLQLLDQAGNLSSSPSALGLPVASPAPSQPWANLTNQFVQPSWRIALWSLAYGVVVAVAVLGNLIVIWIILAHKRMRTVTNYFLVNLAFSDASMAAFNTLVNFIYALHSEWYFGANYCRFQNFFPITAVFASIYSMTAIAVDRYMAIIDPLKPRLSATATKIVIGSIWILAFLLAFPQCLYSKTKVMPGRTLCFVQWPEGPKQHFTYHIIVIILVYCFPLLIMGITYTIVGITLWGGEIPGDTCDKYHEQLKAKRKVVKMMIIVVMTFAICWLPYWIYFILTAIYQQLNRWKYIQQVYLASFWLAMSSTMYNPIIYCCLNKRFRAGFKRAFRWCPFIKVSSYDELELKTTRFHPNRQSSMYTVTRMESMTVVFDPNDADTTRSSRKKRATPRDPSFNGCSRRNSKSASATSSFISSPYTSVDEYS

[7] = target: T3, Neuromedin-K receptor (Homo sapiens, UniProt P29371, H316F); experiment: Displacement of radioligand [3H]osanetant at human NK3 H316F mutant expressed in HEK293 cells; format: cell-based
T3 sequence (P29371 whole entry H316F): as the sequence (P29371 whole entry H316W) above, with W316F counted along it

[8] = target: T4, Neuromedin-K receptor (Homo sapiens, UniProt P29371, Y247W); experiment: Displacement of radioligand [3H]osanetant at human NK3 Y247W mutant expressed in HEK293 cells; format: cell-based
T4 sequence (P29371 whole entry Y247W): as the sequence (P29371 whole entry H316W) above, with Y247W, W316H counted along it

[9] = target: T5, Neuromedin-K receptor (Homo sapiens, UniProt P29371, Y247F); experiment: Displacement of radioligand [3H]osanetant at human NK3 Y247F mutant expressed in HEK293 cells; format: cell-based
T5 sequence (P29371 whole entry Y247F): as the sequence (P29371 whole entry H316W) above, with Y247F, W316H counted along it

[10] = tested on: HEK293; experiment: Selectivity ratio of Ki for wild type human NK3 receptor expressed in HEK293 cells to Ki for human NK3 Y315F6.51 mutant expressed in HEK293 cells; format: cell-based
[11] = target: T6, Neuromedin-K receptor (Homo sapiens, UniProt P29371, Y315F); experiment: Displacement of radioligand [3H]osanetant at human NK3 Y315F6.51 mutant expressed in HEK293 cells; format: cell-based
T6 sequence (P29371 whole entry Y315F): as the sequence (P29371 whole entry H316W) above, with Y315F, W316H counted along it

[12] = target: T7, Neuromedin-K receptor (Homo sapiens, UniProt P29371); experiment: Displacement of [3H]osanetant from wild type human NK3 receptor expressed in HEK293 cells; format: cell-based
T7 sequence (P29371 whole entry): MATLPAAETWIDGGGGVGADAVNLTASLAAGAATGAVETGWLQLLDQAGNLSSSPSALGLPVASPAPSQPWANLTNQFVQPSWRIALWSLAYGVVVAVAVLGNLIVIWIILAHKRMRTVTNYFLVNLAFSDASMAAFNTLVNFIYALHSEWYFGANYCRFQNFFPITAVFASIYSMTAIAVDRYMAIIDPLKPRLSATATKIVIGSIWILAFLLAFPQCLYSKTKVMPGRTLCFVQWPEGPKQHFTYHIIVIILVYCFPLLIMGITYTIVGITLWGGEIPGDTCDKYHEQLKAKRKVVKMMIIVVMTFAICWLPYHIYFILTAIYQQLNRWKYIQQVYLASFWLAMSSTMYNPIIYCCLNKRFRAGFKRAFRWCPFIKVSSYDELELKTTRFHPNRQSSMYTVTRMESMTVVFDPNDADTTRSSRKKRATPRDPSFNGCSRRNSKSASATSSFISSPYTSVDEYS

[13] = target: T8, Substance-P receptor (Homo sapiens, UniProt P25103, F264Y); experiment: Displacement of radioligand [3H]SP from human NK1 F264Y6.51 mutant expressed in HEK293 cells; format: cell-based
T8 sequence (P25103 whole entry F264Y): as the sequence (P25103 whole entry F264Y) above
Outline: (§1)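 Membranes from transiently transfected HEK293 cells, 2.5 μg protein/well, in 50 mM HEPES pH 7.4 with 3 mM MnCl2, phosphoramidon, leupeptin and 0.04% BSA. 10 competitor concentrations (0.0003–10 μM), 90 min at rt. Nonspecific binding with 10 μM NK1 antagonist. Filtration, then scintillation counting. Ki by Cheng–Prusoff. Three experiments, each in duplicate.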

[14] = target: T1, Substance-P receptor; experiment: Displacement of radioligand [3H]SP from wild type human NK1 receptor expressed in HEK293 cells; format: cell-based; outline: as §1
[15] = target: T5, Neuromedin-K receptor; experiment: Competitive inhibition at human NK3 Y247F5.38 mutant expressed in HEK293 cells assessed as decrease in [MePhe7]NKB-induced [3H]IP accumulation after 20 mins; format: cell-based; details: read-out: pA2 (converted)
[16] = tested on: T9, Neuromedin-K receptor (Homo sapiens), P29371 [H316W]; experiment: Antagonist activity at human NK3 H316W6.52 mutant expressed in HEK293 cells assessed as decrease in [MePhe7]NKB-induced [3H]IP accumulation after 20 mins; format: functional, cell-based
T9 sequence (whole entry): T7 sequence (P29371 whole entry) with H316W
Outline: (§2)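 HEK293 cells transiently expressing human NK3 WT or mutant, labeled with myo-[³H]inositol in LiCl buffer. Antagonist preincubated 20 min at 37 °C, then [MePhe⁷]NKB (0.01 nM–1 μM) added for 45 min at 37 °C. [³H]IP read by SPA beads. Schild analysis of EC50 shift and Emax depression across increasing antagonist concentrations gives pA2, slope and mode of antagonism.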

[17] = tested on: T10, Neuromedin-K receptor (Homo sapiens), P29371 [Y315F]; experiment: Noncompetitive inhibition at human NK3 Y315F6.51 mutant expressed in HEK293 cells assessed as decrease in [MePhe7]NKB-induced [3H]IP accumulation after 20 mins; format: cell-based; outline: as §2
T10 sequence (whole entry): T7 sequence (P29371 whole entry) with Y315F

[18] = target: T7, Neuromedin-K receptor; experiment: Competitive inhibition at wild type human NK3 expressed in HEK293 cells assessed as decrease in [MePhe7]NKB-induced [3H]IP accumulation after 20 mins; format: cell-based; details: read-out: pA2 (converted); outline: as §2
[19] = target: T6, Neuromedin-K receptor; experiment: Competitive inhibition at human NK3 Y315F6.51 mutant expressed in HEK293 cells assessed as decrease in [MePhe7]NKB-induced [3H]IP accumulation after 20 mins; format: cell-based; details: read-out: pA2 (converted); outline: as §2
[20] = target: T11, Neuromedin-K receptor (Homo sapiens, UniProt P29371, Y247A); experiment: Binding affinity to human NK3 Y247A mutant expressed in HEK293 cells
T11 sequence (P29371 whole entry Y247A): as the sequence (P29371 whole entry H316W) above, with Y247A, W316H counted along it

[21] = target: T7, Neuromedin-K receptor; experiment: Agonist activity at wild type human NK3 receptor expressed in HEK293 cells assessed as [3H]IP accumulation after 45 mins; format: functional, cell-based
Outline: (§3)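 Human NK3 (WT or point mutant) transiently transfected into HEK293 cells and labeled with 5 μCi/mL myo-[³H]inositol. Assay buffer HBSS/20 mM HEPES pH 7.4 with 8 mM LiCl. [MePhe⁷]NKB at 0.01 nM–1 μM for 45 min at 37 °C. Lysis in 20 mM formic acid; [³H]IP captured on yttrium silicate SPA beads. EC50 and Hill slope from a four-parameter fit. Emax given as % of the WT fitted maximum from the same day.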

[22] = target: T1, Substance-P receptor; experiment: Binding affinity at human NK1 receptor
[23] = target: T2, Neuromedin-K receptor; experiment: Agonist activity at human NK3 H316W mutant expressed in HEK293 cells assessed as [3H]IP accumulation after 45 mins; format: functional, cell-based; outline: as §3
[24] = target: T3, Neuromedin-K receptor; experiment: Agonist activity at human NK3 H316F mutant expressed in HEK293 cells assessed as [3H]IP accumulation after 45 mins; format: functional, cell-based; outline: as §3
[25] = target: T4, Neuromedin-K receptor; experiment: Agonist activity at human NK3 Y247W mutant expressed in HEK293 cells assessed as [3H]IP accumulation after 45 mins; format: functional, cell-based; outline: as §3
[26] = target: T11, Neuromedin-K receptor; experiment: Agonist activity at human NK3 Y247A mutant expressed in HEK293 cells assessed as [3H]IP accumulation after 45 mins; format: functional, cell-based; outline: as §3
[27] = target: T5, Neuromedin-K receptor; experiment: Agonist activity at human NK3 Y247F mutant expressed in HEK293 cells assessed as [3H]IP accumulation after 45 mins; format: functional, cell-based; outline: as §3
[28] = target: T1, Substance-P receptor
[29] = target: T8, Substance-P receptor; experiment: Partial noncompetitive inhibition of human F264Y6.51 mutant expressed in HEK293 cells assessed as decrease in SP1-induced [3H]IP accumulation after 20 mins; format: cell-based; details: read-out: pA2 (converted)
[30] = tested on: T10, Neuromedin-K receptor (Homo sapiens), P29371 [Y315F]; experiment: Antagonist activity at human NK3 Y315F6.51 mutant expressed in HEK293 cells assessed as decrease in [MePhe7]NKB-induced [3H]IP accumulation at 10 nM after 20 mins; format: functional, cell-based
[31] = target: T12, Neuromedin-K receptor (Homo sapiens) (UniProt P29371); experiment: Noncompetitive inhibition at wild type human NK3 expressed in HEK293 cells assessed as decrease in [MePhe7]NKB-induced [3H]IP accumulation after 20 mins; format: cell-based; outline: as §2
T12 sequence (whole entry): T7 sequence (P29371 whole entry)

| SMILES | inhibition [1] | inhibition [2] | Ratio Ki [10] | Ki [11] [nM] | Ki [12] [nM] | Ki [13] [nM] | Ki [14] [nM] | inhibition [17] | Kb [18] [nM] | Kb [19] [nM] | also measured |
| --- | --- | --- | --- | --- | --- | --- | --- | --- | --- | --- | --- |
| Cc1cc(F)ccc1-c1cc(N2CCN(S(C)(=O)=O)[C@@H](C)C2)ncc1N(C)C(=O)C(C)(C)c1cc(C(F)(F)F)cc(C(F)(F)F)c1 | Active | Active | 8.5 | 0.2 | 1.7 | 0.5 | 0.3 | Active | 16.2 |  | Ratio Ki [3]: 11.6; Ratio Ki [4]: 3; Ratio Ki [5]: 1.1; Ki [6]: > 10000 nM; Ki [7]: 19.7 nM; Ki [8]: 5.1 nM; Ki [9]: 1.8 nM; Kb [15]: 47.9 nM; Activity [16]: inactive |
| Cc1cc(F)ccc1-c1cc(N2CCN(S(C)(=O)=O)CC2)ncc1N(C)C(=O)C(C)(C)c1cc(C(F)(F)F)cc(C(F)(F)F)c1 | Active | Active | 3.4 | 0.7 | 2.4 | 1.4 | 0.4 |  | 123 | 2.45 |  |
| [3H]c1cccc(C2(N(C)C(C)=O)CCN(CCC[C@]3(c4ccc(Cl)c(Cl)c4)CCCN(C(=O)c4ccccc4)C3)CC2)c1 |  |  |  |  |  |  |  |  |  |  | Kd [20]: Not Active |
| CSCC[C@H](NC(=O)[C@H](CC(C)C)NC(=O)CNC(=O)[C@H](Cc1ccccc1)N(C)C(=O)[C@H](Cc1ccccc1)NC(=O)[C@H](Cc1ccccc1)NC(=O)[C@H](CC(=O)O)NC(=O)[C@H](Cc1cnc[nH]1)NC(=O)[C@H](CCSC)NC(=O)[C@@H](N)CC(=O)O)C(N)=O (H-DMHDFF[NMeF]GLM-NH2) |  |  |  |  |  |  |  |  |  |  | EC50 [21]: 0.71 nM; Ki [22]: > 10000 nM; EC50 [23]: 3.48 nM; EC50 [24]: Not Active; EC50 [25]: Not Active; EC50 [26]: Not Active; EC50 [27]: 2.22 nM |
| Cc1cc(F)ccc1-c1cc(N2CC[C@H](O)C2)ncc1N(C)C(=O)C(C)(C)c1cc(C(F)(F)F)cc(C(F)(F)F)c1 | Active | Active | 4.8 | 2.5 | 11.9 | 2.1 | 1.3 |  | 120 | 20.9 |  |
| C[C@@H](O[C@H]1OCCN(Cc2n[nH]c(=O)[nH]2)[C@H]1c1ccc(F)cc1)c1cc(C(F)(F)F)cc(C(F)(F)F)c1 [APREPITANT] |  | Active |  |  | 454 |  |  |  |  |  | T1/2 [28]: 2.57 h |
| COc1ccccc1CN[C@H]1C2CCN(CC2)[C@H]1C(c1ccccc1)c1ccccc1 [CP-96345] |  |  |  |  | > 10000 |  |  |  |  |  |  |
| Cc1cc(F)ccc1-c1cc(N2CCC[C@H]2CO)ncc1N(C)C(=O)C(C)(C)c1cc(C(F)(F)F)cc(C(F)(F)F)c1 |  | Active | 2.5 | 0.6 | 1.5 | 2.8 | 1.4 | Active |  |  | Kb [29]: 39.8 nM; Activity [30]: Active; inhibition [31]: Active |
| Cc1cc(F)ccc1-c1cc(N2CCN(S(C)(=O)=O)C[C@H]2CO)ncc1N(C)C(=O)C(C)(C)c1cc(C(F)(F)F)cc(C(F)(F)F)c1 |  | Active | 2 | 0.6 | 1.2 | 1.3 | 0.7 | Active |  |  | Kb [29]: 17 nM; Activity [30]: Active; inhibition [31]: Active |
| Cc1cc(F)ccc1-c1cc(N2CCC3(CC2)OCCS3(=O)=O)ncc1N(C)C(=O)C(C)(C)c1cc(C(F)(F)F)cc(C(F)(F)F)c1 | Active | Active | 3.5 | 1 | 3.5 | 1.7 | 1.4 |  | 97.7 | 37.2 |  |
